{"source": "ChEMBL document CHEMBL1123904", "about": "“Synthesis, structure, and biological activity of certain 2-deoxy-beta-D-ribo-hexopyranosyl nucleosides and nucleotides” (J Med Chem, 1987)", "proteins": {"B1": {"name": "Adenosine deaminase (Bos taurus), P56658 (protein)", "chain": "MAQTPAFNKPKVELHVHLDGAIKPETILYYGRKRGIALPADTPEELQNIIGMDKPLSLPEFLAKFDYYMPAIAGCREAVKRIAYEFVEMKAKDGVVYVEVRYSPHLLANSKVEPIPWNQAEGDLTPDEVVSLVNQGLQEGERDFGVKVRSILCCMRHQPSWSSEVVELCKKYREQTVVAIDLAGDETIEGSSLFPGHVKAYAEAVKSGVHRTVHAGEVGSANVVKEAVDTLKTERLGHGYHTLEDATLYNRLRQENMHFEVCPWSSYLTGAWKPDTEHPVVRFKNDQVNYSLNTDDPLIFKSTLDTDYQMTKNEMGFTEEEFKRLNINAAKSSFLPEDEKKELLDLLYKAYGMPSPASAEQCL"}}, "key": {"[1]": {"substrate": "Nc1nc(N)c2ncn(C3CC(O)C(O)C(CO)O3)c2n1", "test": "(§1) Kinetic parameters for adenosine deaminase (ADase) was determined", "in_short": "(§2)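 Calf intestine adenosine deaminase; substrate and inhibitor kinetic parameters measured spectrophotometrically.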"}, "[2]": {"substrate": "Nc1ncnc2c1ncn2C1CC(O)C(O)C(CO)O1", "test": "as §1", "in_short": "as §2"}, "[3]": {"substrate": "Nc1ncnc2c1ncn2[C@@H]1O[C@H](CO)[C@@H](O)[C@H]1O", "test": "as §1", "in_short": "as §2"}}}
{"protein": "B1", "values": [{"measurement": "Km", "setting": "[1]", "value": 900, "unit": "µM"}, {"measurement": "Km", "setting": "[2]", "value": 57, "unit": "µM"}, {"measurement": "Km", "setting": "[3]", "value": 31, "unit": "µM"}]}
